Assay results: paper PMC3171643 (ACS combinatorial science, 2011)

Legend:
[1] = target: Calcineurin (Homo sapiens) (UniProt Q08209); conditions: cited from earlier work
Cn = conditions: cited from earlier work
[2] = target: GST-Cn (catalytic domain of human Cn) (Homo sapiens, UniProt Q08209); format: binding; conditions: Cn 5 μM, TMR-labeled peptide 100 nM
In short: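 Human Cn catalytic domain as a GST fusion, expressed in E. coli BL21 and glutathione-Sepharose purified. Single-bead-released TAMRA-labeled cyclic peptide (100 nM) was incubated with 5 μM GST-Cn for 2 h at room temperature in 20 mM HEPES pH 7.4, 150 mM NaCl, 2 mM magnesium acetate, 0.1% BSA. Anisotropy was read at ex 545/em 585 nm and expressed as % increase over the peptide without Cn.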

VIVIT peptide
Kd [1]: 500 nM

MAPGHPVIVITGPHEE
Kd (Cn; VIVIT peptide binding to Cn): 500 nM
fold higher affinity for Cn than the native sequence (Cn): 50 fold

CN(C)c1ccc2c(-c3ccccc3C(=O)[O-])c3ccc(N(C)C)cc3[o+]c2c1 [free TMR, tetramethylrhodamine]
percentage of FA increase (relative to the control without Cn) [2]: less than 20%
